# Measurements gathered from unrelated publications.
# Compare with care: the assays were run in different laboratories.
Compound,organism,test,test system,setting,quantity,result
CC(C)[C@H](N)C(=O)OCCCCCn1cnc2nc(NCc3ccc(Cl)c(Cl)c3)[nH]c(=O)c21,Lacticaseibacillus casei,"microbial growth, agar dilution",,48 h,MIC,> 32 µg/mL
CCCCCOc1ccc(-c2cc(-c3ccc(C(=O)N[C@H]4C[C@@H](O)[C@@H](O)NC(=O)[C@@H]5[C@@H](O)[C@@H](C)CN5C(=O)[C@H]([C@H](O)CC(N)=O)NC(=O)[C@H]([C@H](O)[C@@H](O)c5ccc(O)c(OS(=O)(=O)O)c5)NC(=O)[C@@H]5C[C@@H](O)CN5C(=O)[C@H]([C@@H](C)O)NC4=O)cc3)no2)cc1,Candida tropicalis,biofilm formation,,16 µg/mL,inhibition,28%
CC(C)=CCC/C(C)=C/CNCCNC1C2CC3CC(C2)CC1C3 (centres unmarked),Mycolicibacterium smegmatis,microbial growth,,48 h,IC50,2.4 µM
Cn1cnc2nc(NCc3ccc(Cl)c(Cl)c3)[nH]c(=O)c21,Lacticaseibacillus casei,"microbial growth, agar dilution",,48 h,MIC,32 µg/mL
COc1ccc2c(ccc3oc([N+](=O)[O-])c(C)c32)c1,Mycolicibacterium smegmatis,"microbial growth, resazurin",MC^2155,,MIC90,> 32 µg/mL
O=C1C2CC3CC(C2)CC1C3,Mycolicibacterium smegmatis,microbial growth,,48 h,IC50,> 500 µM
O=[N+]([O-])c1cc2cc3ccc4oc([N+](=O)[O-])cc4c3cc2o1,Mycolicibacterium smegmatis,"microbial growth, resazurin",MC^2155,,MIC90,4 µg/mL
Cc1c2ccncc2c(C)c2c1[nH]c1ccccc12,Mycolicibacterium smegmatis,"microbial killing, resazurin",,,MBC,87.1 µM
